By Ki is commonly meant the equilibrium dissociation constant of an inhibitor or competing ligand from its target. Usually IC50 stands for the concentration at which inhibition is half-maximal.

Here are results for eleven molecules from BindingDB's records for doi:10.1021/acs.jmedchem.8b02026 (Leiden University, 2019).

In assay [1] the target is T1, Adenosine receptor A3 (Homo sapiens, UniProt P0DMS8).
T1 sequence (P0DMS8 whole entry): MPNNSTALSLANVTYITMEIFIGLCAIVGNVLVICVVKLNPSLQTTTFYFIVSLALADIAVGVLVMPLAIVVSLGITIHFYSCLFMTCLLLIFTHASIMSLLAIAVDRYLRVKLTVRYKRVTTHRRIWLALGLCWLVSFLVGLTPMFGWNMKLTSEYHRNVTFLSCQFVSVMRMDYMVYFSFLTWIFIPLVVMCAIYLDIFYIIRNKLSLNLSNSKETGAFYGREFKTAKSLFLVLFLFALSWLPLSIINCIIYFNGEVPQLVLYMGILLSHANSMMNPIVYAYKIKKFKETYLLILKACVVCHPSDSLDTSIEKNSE
Put plainly: Displacement of [3H]PSB11 from human A3 adenosine receptor expressed in CHO cell membranes measured after 2 hrs by scintillation spectrometric method.

A further assay has as its target T2, Adenosine receptor A1 (Homo sapiens, UniProt P30542).
T2 sequence (P30542 whole entry): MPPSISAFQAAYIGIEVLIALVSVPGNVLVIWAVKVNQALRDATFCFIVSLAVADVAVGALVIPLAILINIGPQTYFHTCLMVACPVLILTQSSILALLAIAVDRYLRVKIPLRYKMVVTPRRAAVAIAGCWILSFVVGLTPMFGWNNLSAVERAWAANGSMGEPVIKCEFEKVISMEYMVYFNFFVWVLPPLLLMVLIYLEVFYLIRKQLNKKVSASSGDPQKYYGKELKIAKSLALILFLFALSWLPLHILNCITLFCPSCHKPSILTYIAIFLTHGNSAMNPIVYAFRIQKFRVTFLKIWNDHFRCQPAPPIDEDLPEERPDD
Put plainly: Displacement of [3H]DPCPX from human A1 adenosine receptor expressed in CHO cell membranes measured after 2 hrs by scintillation spectrometric method.

The next assay concerns the target Adenosine receptor A2a (Homo sapiens, UniProt P29274). Nature of the assay: Displacement of [3H]ZM241385 from human A2A adenosine receptor expressed in HEK293 cell membranes measured after 2 hrs by scintillation spectrometric method.
For assay [2], the target named is T3, Adenosine receptor A3 (Homo sapiens, UniProt P0DMS8, Y265F).
T3 sequence (P0DMS8 whole entry): T1 sequence (P0DMS8 whole entry)
Nature of the assay: Displacement of [3H]PSB11 from human A3 adenosine receptor Y265F (7.36) mutant transiently expressed in CHOK1 cell membranes measured after 2 hrs by scintillation spectrometric method. The procedure, abridged:
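Membranes (15 µg) in 50 mM Tris-HCl, 5 mM MgCl2, 0.01% CHAPS, 1 mM EDTA, pH 7.4. Six competitor concentrations with ~10 nM [3H]PSB-11, 2 h at 25 °C. NSB from 100 µM NECA; filtration and scintillation counting; one-site fit. Three experiments, duplicate.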

Adenosine receptor A2a, sequence (P29274 whole entry): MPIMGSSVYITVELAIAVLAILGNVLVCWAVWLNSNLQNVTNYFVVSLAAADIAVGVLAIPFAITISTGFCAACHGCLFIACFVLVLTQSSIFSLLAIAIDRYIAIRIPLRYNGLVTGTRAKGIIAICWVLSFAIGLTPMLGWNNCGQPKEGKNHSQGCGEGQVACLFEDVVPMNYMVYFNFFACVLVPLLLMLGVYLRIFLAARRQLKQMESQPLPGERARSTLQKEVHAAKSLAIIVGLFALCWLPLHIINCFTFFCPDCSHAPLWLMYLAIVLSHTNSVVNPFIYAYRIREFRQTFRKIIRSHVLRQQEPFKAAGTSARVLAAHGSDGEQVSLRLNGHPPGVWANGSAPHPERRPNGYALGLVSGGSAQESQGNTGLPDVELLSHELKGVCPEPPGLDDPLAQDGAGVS

The molecule `CCCn1c(=O)c2c(nc3cc(OC)ccn32)n(CCCOC(=O)c2cccc(S(=O)(=O)F)c2)c1=O` had a Ki at Adenosine receptor A3 [1] of 100 nM. Consider `CCCn1c(=O)c2c(nc3cc(OC)ccn32)n(CCCNC(=O)c2ccc(S(C)(=O)=O)cc2)c1=O`, for which the values for the Ki on Adenosine receptor A1 and at Adenosine receptor A2a were 15800 nM and 6310 nM, respectively. The molecule also displayed an IC50 at Adenosine receptor A3 [2] of 794 nM. Regarding `CCCn1c(=O)c2c(nc3cc(OC)ccn32)n(CCCNC(=O)c2cccc(S(=O)(=O)F)c2)c1=O`, on Adenosine receptor A3 [1], the affinity, expressed as Ki, was 32 nM. On Adenosine receptor A3 [1], `CCCn1c(=O)c2c(nc3cc(OC)ccn32)n(CCCCOC(=O)c2ccc(S(=O)(=O)F)cc2)c1=O` came in with a Ki of 32 nM. On Adenosine receptor A3 [1], `CCCn1c(=O)c2c(nc3cc(OC)ccn32)n(CCOC(=O)c2cccc(S(=O)(=O)F)c2)c1=O` registered a Ki of 398 nM. On Adenosine receptor A3 [1], `CCCn1c(=O)c2c(nc3cc(OC)ccn32)n(CCCCNC(=O)c2cccc(S(=O)(=O)F)c2)c1=O` yielded a Ki of 158 nM. `CCCn1c(=O)c2c(nc3cc(OC)ccn32)n(CCCOC(=O)c2ccc(S(=O)(=O)F)cc2)c1=O` had a Ki on Adenosine receptor A3 [1] of 20 nM. Same read-out and setting: in the case of `CCCn1c(=O)c2c(nc3cc(OC)ccn32)n(CCCCNC(=O)c2ccc(S(=O)(=O)F)cc2)c1=O` it was 32 nM; in that of `CCCn1c(=O)c2c(nc3cc(OC)ccn32)n(CCCCOC(=O)c2cccc(S(=O)(=O)F)c2)c1=O`, 79 nM; in that of `CCCn1c(=O)c2c(nc3cc(OC)ccn32)n(CCOC(=O)c2ccc(S(=O)(=O)F)cc2)c1=O`, 200 nM. As to `CCCn1c(=O)c2c(nc3cc(OC)ccn32)n(CCCNC(=O)c2ccc(S(=O)(=O)F)cc2)c1=O`, the inhibitory constant (Ki) worked out at 794 nM at Adenosine receptor A1 and 1260 nM on Adenosine receptor A2a.
